In brackets after ≈: the same amount, converted by molar mass. Activity calls are given as the source filed them. The rule behind the calls is not given here.
Tests used:
Escherichia coli [1] = assay: Antibacterial activity against Escherichia coli expressing CMY-2 assessed as inhibition of bacterial growth incubated for 16 to 24 hrs by CLSI based two-fold serial dilution method; format: functional; details: time 16-24 hrs
Summary of the method: (§1)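 CLSI broth microdilution with twofold serial dilutions in cation-adjusted Mueller Hinton broth. Inoculum set from OD625 to about 5 × 10⁴ cfu/well final. Plates incubated at 35 °C for 16−20 h. MIC is the lowest concentration with no growth visible to the unaided eye.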

Klebsiella pneumoniae [2] = assay: Antibacterial activity against Klebsiella pneumoniae SR200263 assessed as inhibition of bacterial growth incubated for 16 to 24 hrs by CLSI based two-fold serial dilution method; format: functional; details: time 16-24 hrs
Summary of the method: (§2)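 CLSI broth microdilution in cation-adjusted Mueller Hinton broth, twofold serial dilutions, about 5 × 10⁴ cfu/well from OD625, 35 °C for 16−20 h. MIC is the lowest concentration with no visible growth.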

Klebsiella pneumoniae [3] = assay: Antibacterial activity against Klebsiella pneumoniae SR201325 assessed as inhibition of bacterial growth incubated for 16 to 20 hrs by CLSI based two-fold serial dilution method
Escherichia coli [4] = assay: Antibacterial activity against Escherichia coli expressing KPC-2 assessed as inhibition of bacterial growth incubated for 16 to 24 hrs by CLSI based two-fold serial dilution method; format: functional; details: time 16-24 hrs; summary of the method: as §1
Escherichia coli [5] = assay: Antibacterial activity against Escherichia coli expressing OXA-48 assessed as inhibition of bacterial growth incubated for 16 to 24 hrs by CLSI based two-fold serial dilution method; format: functional; details: time 16-24 hrs; summary of the method: as §1
Klebsiella pneumoniae [6] = assay: Antibacterial activity against Klebsiella pneumoniae SR09603 assessed as inhibition of bacterial growth incubated for 16 to 20 hrs by CLSI based two-fold serial dilution method
Enterobacter cloacae [7] = assay: Antibacterial activity against Enterobacter cloacae SR200030 assessed as inhibition of bacterial growth incubated for 16 to 24 hrs by CLSI based two-fold serial dilution method; format: functional; details: time 16-24 hrs; summary of the method: as §2
Enterobacter cloacae [8] = assay: Antibacterial activity against Enterobacter cloacae SR100108 assessed as inhibition of bacterial growth incubated for 16 to 20 hrs by CLSI based two-fold serial dilution method
Klebsiella pneumoniae [9] = assay: Antibacterial activity against Klebsiella pneumoniae SR09635 assessed as inhibition of bacterial growth incubated for 16 to 20 hrs by CLSI based two-fold serial dilution method
Klebsiella pneumoniae [10] = assay: Antibacterial activity against Klebsiella pneumoniae SR100758 assessed as inhibition of bacterial growth incubated for 16 to 24 hrs by CLSI based two-fold serial dilution method; format: functional; details: time 16-24 hrs; summary of the method: as §2
Escherichia coli [11] = assay: Antibacterial activity against Escherichia coli assessed as inhibition of bacterial growth incubated for 16 to 24 hrs by CLSI based two-fold serial dilution method; format: functional; details: time 16-24 hrs; summary of the method: as §1
Enterobacter cloacae [12] = assay: Antibacterial activity against Enterobacter cloacae SR36276 assessed as inhibition of bacterial growth incubated for 16 to 20 hrs by CLSI based two-fold serial dilution method
Escherichia coli [13] = assay: Antibacterial activity against Escherichia coli expressing CTX-M-15 assessed as inhibition of bacterial growth incubated for 16 to 24 hrs by CLSI based two-fold serial dilution method; format: functional; details: time 16-24 hrs; summary of the method: as §1
Klebsiella pneumoniae [14] = assay: Antibacterial activity in ICR mouse infected with Klebsiella pneumoniae SR08667 assessed as reduction in bacterial colony forming units at 30 mg/kg,po administered upto 48 hrs after infection; format: functional, organism-based
Summary of the method: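 Urinary tract infection model in 5-week-old female ICR mice, N = 5 per arm. 1.2 × 10⁶ CFU given transurethrally, urethra tied for 4 h. Oral dosing at 4, 8, 28 and 32 h post-infection in 0.5% methylcellulose: ceftibuten 30 mg/kg alone, ceftibuten 10 mg/kg plus prodrug 3, 10 or 30 mg/kg, or both at 30 mg/kg. Kidneys homogenized at 4 or 48 h and plated on modified Drigalski agar. Read-out is change in log CFU/kidney versus untreated controls at treatment start.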

Klebsiella pneumoniae [15] = assay: Antibacterial activity against Klebsiella pneumoniae SR200487 assessed as inhibition of bacterial growth incubated for 16 to 24 hrs by CLSI based two-fold serial dilution method; format: functional; details: time 16-24 hrs; summary of the method: as §2
Klebsiella pneumoniae [16] = assay: Antibacterial activity against Klebsiella pneumoniae SR200263 assessed as reduction in bacterial growth by measuring minimum […] concentration incubated for 16 to 20 hrs by CLSI based two-fold serial dilution method; details: time 16-20 hrs
Enterobacter cloacae [17] = assay: Antibacterial activity against Enterobacter cloacae SR100108 assessed as reduction in bacterial growth by measuring minimum […] concentration incubated for 16 to 20 hrs by CLSI based two-fold serial dilution method; details: time 16-20 hrs
Klebsiella pneumoniae [18] = assay: Antibacterial activity against Klebsiella pneumoniae SR201325 assessed as reduction in bacterial growth by measuring minimum […] concentration incubated for 16 to 24 hrs by CLSI based two-fold serial dilution method; format: functional; details: time 16-24 hrs
Summary of the method: (§3)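 Inhibitor twofold serially diluted in cation-adjusted Mueller Hinton broth containing ceftibuten 1 μg/mL. About 5 × 10⁴ cfu/well, 35 °C for 16−20 h. […] N = 1.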

Klebsiella pneumoniae [19] = assay: Antibacterial activity against Klebsiella pneumoniae SR100758 assessed as reduction in bacterial growth by measuring minimum […] concentration incubated for 16 to 24 hrs by CLSI based two-fold serial dilution method; format: functional; details: time 16-24 hrs; summary of the method: as §3
Klebsiella pneumoniae [20] = assay: Antibacterial activity against Klebsiella pneumoniae SR09603 assessed as reduction in bacterial growth by measuring minimum […] concentration incubated for 16 to 20 hrs by CLSI based two-fold serial dilution method; details: time 16-20 hrs
Enterobacter cloacae [21] = assay: Antibacterial activity against Enterobacter cloacae SR36276 assessed as reduction in bacterial growth by measuring minimum […] concentration incubated for 16 to 20 hrs by CLSI based two-fold serial dilution method; details: time 16-20 hrs
Enterobacter cloacae [22] = assay: Antibacterial activity against Enterobacter cloacae SR200030 assessed as reduction in bacterial growth by measuring minimum […] concentration incubated for 16 to 24 hrs by CLSI based two-fold serial dilution method; format: functional; details: time 16-24 hrs; summary of the method: as §3
[23] = Inhibition of bacterial beta-lactamase OXA-48 using nitrocefin as substrate incubated for 20 mins; design: species or system Bacteria
Summary of the method: (§4)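 Nitrocefin hydrolysis read by absorbance. Enzyme titrated to give about 0.2 absorbance change over the no-enzyme control. Enzyme added to nitrocefin (final 50 μg/mL) plus inhibitor, no preincubation, read after 20 min at 35 °C. IC50 is 50% reduction of hydrolysis. N = 1.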

Klebsiella pneumoniae [24] = assay: Antibacterial activity against Klebsiella pneumoniae ATCC BAA1705 assessed as reduction in bacterial growth by measuring minimum potentiating concentration incubated for 16 to 20 hrs by CLSI based two-fold serial dilution method; details: time 16-20 hrs
Escherichia coli [25] = assay: Antibacterial activity against Escherichia coli ATCC SR34100 assessed as inhibition of bacterial growth incubated for 16 to 20 hrs by CLSI based two-fold serial dilution method
Escherichia coli [26] = assay: Antibacterial activity against Escherichia coli ATCC SR09613 assessed as inhibition of bacterial growth incubated for 16 to 20 hrs by CLSI based two-fold serial dilution method
Klebsiella pneumoniae [27] = assay: Antibacterial activity against Klebsiella pneumoniae ATCC SR201218 assessed as inhibition of bacterial growth incubated for 16 to 20 hrs by CLSI based two-fold serial dilution method
Escherichia coli [28] = assay: Antibacterial activity against Escherichia coli ATCC SR34100 assessed as reduction in bacterial growth by measuring minimum […] concentration incubated for 16 to 24 hrs by CLSI based two-fold serial dilution method; format: functional; details: time 16-24 hrs
Summary of the method: (§5)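 MPC₁ by broth microdilution: twofold serial dilutions of inhibitor in cation-adjusted Mueller Hinton broth containing ceftibuten at 1 μg/mL. Inoculum about 5 × 10⁴ cfu/well final, set from OD625. Incubation at 35 °C for 16−20 h. […] N = 1.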

Klebsiella pneumoniae [29] = assay: Antibacterial activity against Klebsiella pneumoniae SR09635 assessed as reduction in bacterial growth by measuring minimum […] concentration incubated for 16 to 20 hrs by CLSI based two-fold serial dilution method; details: time 16-20 hrs
[30] = Inhibition of bacterial beta-lactamase CMY-2 using nitrocefin as substrate incubated for 20 mins; design: species or system Bacteria; summary of the method: as §4
Klebsiella pneumoniae [31] = assay: Antibacterial activity against Klebsiella pneumoniae SR200487 assessed as reduction in bacterial growth by measuring minimum […] concentration incubated for 16 to 20 hrs by CLSI based two-fold serial dilution method; details: time 16-20 hrs
[32] = Inhibition of bacterial beta-lactamase KPC-2 using nitrocefin as substrate incubated for 20 mins; design: species or system Bacteria; summary of the method: as §4
Klebsiella pneumoniae [33] = assay: Antibacterial activity against Klebsiella pneumoniae ATCC SR201218 assessed as reduction in bacterial growth by measuring minimum […] concentration incubated for 16 to 24 hrs by CLSI based two-fold serial dilution method; format: functional; details: time 16-24 hrs; summary of the method: as §5
Escherichia coli [34] = assay: Antibacterial activity against Escherichia coli ATCC SR09613 assessed as reduction in bacterial growth by measuring minimum […] concentration incubated for 16 to 24 hrs by CLSI based two-fold serial dilution method; format: functional; details: time 16-24 hrs; summary of the method: as §5
Klebsiella pneumoniae [35] = assay: Antibacterial activity against Klebsiella pneumoniae ATCC BAA1705 assessed as inhibition of bacterial growth incubated for 16 to 20 hrs by CLSI based two-fold serial dilution method

Nc1nc(/C(=C/CC(=O)O)C(=O)N[C@@H]2C(=O)N3C(C(=O)O)=CCS[C@H]23)cs1 [CEFTIBUTEN]
MIC (Escherichia coli [1]): > 32 µg/mL
MIC (Klebsiella pneumoniae [2]): > 32 µg/mL
MIC (Klebsiella pneumoniae [3]): > 32 µg/mL
MIC (Escherichia coli [4]): 16 µg/mL (≈ 39 µM)
MIC (Escherichia coli [5]): > 32 µg/mL
MIC (Klebsiella pneumoniae [6]): > 32 µg/mL
MIC (Enterobacter cloacae [7]): > 32 µg/mL
MIC (Enterobacter cloacae [8]): > 32 µg/mL
MIC (Klebsiella pneumoniae [9]): > 32 µg/mL
MIC (Klebsiella pneumoniae [10]): > 32 µg/mL
MIC (Escherichia coli [11]): > 32 µg/mL
MIC (Enterobacter cloacae [12]): > 32 µg/mL
MIC (Escherichia coli [13]): 32 µg/mL (≈ 78 µM)
Activity (Klebsiella pneumoniae [14]): inactive
MIC (Klebsiella pneumoniae [15]): > 32 µg/mL

NC(=O)[C@@H]1CC[C@@H]2CN1C(=O)N2OS(=O)(=O)O [AVIBACTAM]
MIC (Klebsiella pneumoniae [2]): > 32 µg/mL
MIC (Klebsiella pneumoniae [3]): 32 µg/mL (≈ 121 µM)
MPC (Klebsiella pneumoniae [16]): 0.063 µg/mL
MPC (Enterobacter cloacae [17]): 8 µg/mL
MPC (Klebsiella pneumoniae [18]): 2 µg/mL
MPC (Klebsiella pneumoniae [19]): 2 µg/mL
MPC (Klebsiella pneumoniae [20]): 8 µg/mL
MPC (Enterobacter cloacae [21]): 4 µg/mL
MPC (Enterobacter cloacae [22]): 16 µg/mL
MIC (Klebsiella pneumoniae [6]): > 32 µg/mL
IC50 [23]: 5700 nM
MPC (Klebsiella pneumoniae [24]): 0.125 µg/mL
MIC (Enterobacter cloacae [7]): 32 µg/mL (≈ 121 µM)
MIC (Escherichia coli [25]): 16 µg/mL (≈ 60.3 µM)
MIC (Escherichia coli [26]): 16 µg/mL (≈ 60.3 µM)
MIC (Enterobacter cloacae [8]): 32 µg/mL (≈ 121 µM)
MIC (Klebsiella pneumoniae [9]): > 32 µg/mL
MIC (Klebsiella pneumoniae [27]): > 32 µg/mL
MIC (Klebsiella pneumoniae [10]): > 32 µg/mL
MPC (Escherichia coli [28]): 0.125 µg/mL
MPC (Klebsiella pneumoniae [29]): 0.5 µg/mL
MIC (Enterobacter cloacae [12]): 32 µg/mL (≈ 121 µM)
IC50 [30]: 59 nM
MPC (Klebsiella pneumoniae [31]): 4 µg/mL
IC50 [32]: 72 nM
MIC (Klebsiella pneumoniae [15]): > 32 µg/mL
MPC (Klebsiella pneumoniae [33]): 1 µg/mL
MPC (Escherichia coli [34]): 0.5 µg/mL
MIC (Klebsiella pneumoniae [35]): 32 µg/mL (≈ 121 µM)
